Laboratory results from ChEMBL document CHEMBL3351507, “11H-Pyrido[3',2':4,5]pyrrolo[3,2-c]cinnoline and pyrido[3',2':4,5]pyrrolo[1,2-c][1,2,3]benzotriazine: two new ring systems with antitumor activity” (2014).
Calls of active or inactive are those of the source. The calls are words filed in the database; no cut-off is given here.

What was measured:
[1] = Binding affinity to DNA (unknown origin) at compound to DNA ratio 0.01 to 0.04 by linear dichroism method
In short: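 Linear dichroism spectra were recorded at different compound/DNA ratios in 10 mM phosphate buffer, pH 7.2.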

[2] = test system: Jurkat; assay: Induction of apoptosis in human Jurkat cells assessed as lysosomal dysfunction at 250 to 500 nM after 24 hrs by acridine orange staining-based flow cytometry relative to control; type: functional, cell-based
In short: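 Jurkat cells were treated for 24 h at two concentrations, then stained with acridine orange. Flow cytometry (488 nm excitation, FL3 emission) scored red fluorescence of intact lysosomes. Mean ± SEM of at least 3 experiments, compared with control.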

[3] = test system: LoVo; assay: Anticlonogenic activity against human LoVo cells assessed as inhibition of colony formation of cells at 0.625 to 10 uM incubated for 24 hrs followed by compound washout measured after 1 to 2 weeks by crystal violet staining-based assay; type: functional, cell-based
[4] = test system: Jurkat; assay: Induction of apoptosis in human Jurkat cells assessed as caspase-3 activation at 500 nM after 6 to 24 hrs by plate reader analysis; type: functional, cell-based
In short: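 Jurkat cells were treated with 500 nM compound for 6 h and 24 h, then lysed. Lysates were incubated with pNA-conjugated substrates: Ac-DEVD (caspase-3), Ac-IETD (caspase-8) and LEHD (caspase-9). pNA release was read at 405 nm and normalized to Bradford protein. Results are expressed as fold increase over untreated control.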

[5] = test system: CCRF-CEM; assay: Cytotoxicity against human CCRF-CEM cells assessed as growth inhibition after 72 hrs by MTT assay; type: functional
[6] = test system: LoVo; assay: Anticlonogenic activity against human LoVo cells assessed as inhibition of colony formation of cells at 2.5 to 5 uM incubated for 24 hrs followed by compound washout measured after 1 to 2 weeks by crystal violet staining-based assay; type: functional, cell-based

With COc1ccc2c(c1)nnn1c3ncccc3c(N=O)c21 the Activity [1] was “inactive”, the Activity [2] was “inactive” and the inhibition [3] was “Active”. For the same compound, the Activity [4] was “Active”.

For O=Nc1c2cccnc2n2nnc3ccc(Cl)cc3c12, the GI50 [5] was 23 nM.

With COc1ccc2c(c1)nnc1c3cccnc3[nH]c21 the Activity [1] was “Active”, the Activity [2] was “inactive” and the Activity [4] was “Active”. For the same compound, the inhibition [6] was “Active”.

For COc1cc2nnn3c4ncccc4c(N=O)c3c2cc1OC, the Activity [1] was “inactive”, the Activity [2] was “inactive” and the Activity [4] was “Active”. For the same compound, the inhibition [6] was “Active” and the GI50 [5] was under 10 nM.
